Measured values as given in ChEMBL document CHEMBL4732116, “Discovery of novel CA-4 analogs as dual inhibitors of tubulin polymerization and PD-1/PD-L1 interaction for cancer treatment” (Eur J Med Chem, 2021).
Active and inactive are the calls of the source. No cut-off for these calls is given here.

Experiments:
HepG2 = test: Antiproliferative activity against human HepG2 cells assessed as reduction in cell viability measured after 48 hrs by CCK8 assay; assay type: functional, cell-based; conditions: HepG2, 48 h
Method in brief: (§1)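 Cells pre-incubated 24 h at 37 °C, 5% CO2, then exposed to compounds over a concentration range in medium with 0.1% DMSO for a further 48 h at 37 °C. CCK-8 read-out as absorbance at 450 nm. IC50 taken from dose-response curves. Three independent experiments.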

MC-38 = test: Antiproliferative activity against mouse MC38 cells assessed as reduction in cell viability measured after 48 hrs by CCK8 assay; assay type: functional, cell-based; conditions: MC-38, 48 h; method in brief: as §1
HeLa = test: Antiproliferative activity against human HeLa cells assessed as reduction in cell viability measured after 48 hrs by CCK8 assay; assay type: functional, cell-based; method in brief: as §1
B16-F10 = test: Antiproliferative activity against mouse B16-F10 cells assessed as reduction in cell viability measured after 48 hrs by CCK8 assay; assay type: functional, cell-based; conditions: B16-F10, 48 h; method in brief: as §1
[1] = Antiproliferative activity against human A549/PTX cells assessed as reduction in cell viability measured after 48 hrs by CCK8 assay; assay type: functional, cell-based; conditions: A549/Taxol; method in brief: as §1
HEK293 = test: Cytotoxicity against HEK293 cells assessed as reduction in cell viability measured after 48 hrs by CCK8 assay; assay type: cell-based; conditions: Homo sapiens, HEK293, 48 h; method in brief: as §1
NCM460 = test: Cytotoxicity against human NCM460 cells assessed as reduction in cell viability measured after 48 hrs by CCK8 assay; assay type: cell-based; conditions: NCM460, 48 h; method in brief: as §1
[2] = target: Programmed cell death protein 1/Programmed cell death 1 ligand 1 (Homo sapiens, UniProt Q9NZQ7); test: Inhibition of PD1/PDL1 (unknown origin) protein-protein interaction measured after 15 mins by HTRF assay; assay type: protein-complex assay
Sequence of Programmed cell death protein 1/Programmed cell death 1 ligand 1 (Q15116 whole entry): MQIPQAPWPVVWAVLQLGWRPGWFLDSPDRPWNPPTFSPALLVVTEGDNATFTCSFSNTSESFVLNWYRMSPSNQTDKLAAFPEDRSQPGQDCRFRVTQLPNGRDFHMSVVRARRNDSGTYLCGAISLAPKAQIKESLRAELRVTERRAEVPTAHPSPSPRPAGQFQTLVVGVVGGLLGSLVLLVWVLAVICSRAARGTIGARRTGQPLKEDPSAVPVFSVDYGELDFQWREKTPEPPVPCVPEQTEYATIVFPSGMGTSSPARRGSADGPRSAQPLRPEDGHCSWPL
Sequence of Programmed cell death protein 1/Programmed cell death 1 ligand 1 (Q9NZQ7 whole entry): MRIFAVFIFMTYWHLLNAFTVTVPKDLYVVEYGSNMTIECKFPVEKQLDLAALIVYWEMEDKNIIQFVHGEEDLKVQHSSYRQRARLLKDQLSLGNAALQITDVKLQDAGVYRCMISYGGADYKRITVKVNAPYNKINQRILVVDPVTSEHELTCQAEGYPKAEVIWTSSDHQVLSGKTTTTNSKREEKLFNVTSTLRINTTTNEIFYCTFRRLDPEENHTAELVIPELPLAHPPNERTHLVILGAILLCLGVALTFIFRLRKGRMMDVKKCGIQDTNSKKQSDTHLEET

Tubulin (Homo sapiens) = Tubulin (Homo sapiens) (UniProt P68371+Q9H4B7+P0DPH7+P68366+Q13509+Q71U36+P04350+Q3ZCM7+P07437+P68363+Q9BQE3+Q6PEY2+Q13885+Q9BVA1+Q9BUF5); test: Disruption of microtubule network in human HepG2 cells at 5 uM measured after 24 hrs by immunofluorescence assay; assay type: cell-based
Method in brief: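 HepG2 cells on glass coverslips, treated 24 h after plating for 24 h (vehicle 0.1% DMSO). Fixed 15 min in 4% formaldehyde, permeabilized 5 min in 0.2% Triton X-100, blocked 30 min in 5% BSA. Immunostained with anti-tubulin antibody, then imaged by confocal laser scanning.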

[3] = (§2) Inhibition of pig brain tubulin polymerization by spectrophotometric method; assay type: tissue-based, Sus scrofa
Method in brief: (§3)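 Pig brain tubulin (three assembly/disassembly cycles, phosphocellulose P11 purification) mixed with compound at various concentrations in PEM buffer (100 mM PIPES, 1 mM MgCl2, 1 mM EGTA) with 1 mM GTP, 5% glycerol; polymerization read at 340 nm, 37 °C; plateau absorbance used.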

Sus scrofa = species on record: Sus scrofa; test: as §2; assay type: tissue-based; method in brief: as §3

| IC50 (HepG2) [µM] | IC50 (HeLa) [µM] | IC50 (B16-F10) [µM] | inhibition (Tubulin (Homo sapiens)) | IC50 [3] [µM] | SMILES | IC50 (MC-38) [µM] | IC50 [1] [µM] | IC50 (HEK293) [µM] | IC50 (NCM460) [µM] | IC50 [2] [µM] | inhibition (Sus scrofa) |
| --- | --- | --- | --- | --- | --- | --- | --- | --- | --- | --- | --- |
| > 10 | > 10 | > 10 |  |  | COc1ccc(/C=C\c2cc(OC)c(OC)c(OC)c2)cc1OCc1ccc(CN2C[C@H](O)C[C@@H]2C(=O)O)cc1 | > 10 | > 20 | > 50 | > 50 | > 100 |  |
| 5.3 | 9.2 | > 10 |  |  | COc1ccc(/C=C\c2cc(OC)c(OC)c(OC)c2)cc1OCc1ccc(CN2C[C@H](O)[C@@H](F)C2)cc1 | > 10 | 19.2 | 29 | 38 | 52 |  |
| 3.1 | 14.2 | > 10 |  |  | COc1ccc(/C=C\c2cc(OC)c(OC)c(OC)c2)cc1OCc1ccc(CN2CCCCC2C(=O)O)cc1 (configuration not stated) | 5.4 | 10.2 | > 50 | > 50 | > 100 |  |
| > 10 | > 10 | > 10 |  |  | COc1ccc(/C=C\c2cc(OC)c(OC)c(OC)c2)cc1OCc1ccc(CN2CCCC[C@@H]2C(=O)O)cc1 | > 10 | > 20 | 42 | > 50 | > 100 |  |
|  |  |  | Active |  | COc1ccc(/C=C\c2cc(OC)c(OC)c(OC)c2)cc1OCc1ccc(C=O)cc1 |  |  |  |  |  |  |
| 6.2 | > 10 | > 10 |  |  | COc1ccc(/C=C\c2cc(OC)c(OC)c(OC)c2)cc1OCc1ccc(CN2CC[C@@H](O)C2)cc1 | 6.9 | 8.9 | > 50 | 53 | > 100 |  |
| 6.4 | > 10 | 7 |  |  | COc1ccc(/C=C\c2cc(OC)c(OC)c(OC)c2)cc1OCc1ccc(CN2CC[C@H](C(=O)O)C2)cc1 | > 10 | 12 | > 50 | > 50 | 38.6 |  |
| > 10 | 6.5 | > 10 |  |  | COc1ccc(/C=C\c2cc(OC)c(OC)c(OC)c2)cc1OCc1ccc(CN2CC(C(=O)O)C2)cc1 | > 10 | > 20 | > 50 | > 50 | 42 |  |
| > 10 | > 10 | > 10 |  |  | COc1ccc(/C=C\c2cc(OC)c(OC)c(OC)c2)cc1OCc1ccc(CN[C@H](C(=O)O)[C@H](C)O)cc1 | > 10 | > 20 | > 50 | > 50 | 58.6 |  |
| 4.4 | 9.4 | > 10 |  |  | COc1ccc(/C=C\c2cc(OC)c(OC)c(OC)c2)cc1OCc1ccc(CNCCN(C)C)cc1 | 1.4 | 1.6 | 39 | 35 | > 100 |  |
|  |  |  |  |  | CC(=O)O[C@H]1C(=O)[C@@]2(C)[C@H]([C@H](OC(=O)c3ccccc3)[C@]3(O)C[C@H](OC(=O)[C@H](O)[C@@H](NC(=O)c4ccccc4)c4ccccc4)C(C)=C1C3(C)C)[C@]1(OC(C)=O)CO[C@@H]1C[C@@H]2O |  |  |  |  |  | inactive |
| 5.9 | 4.4 | 6.6 |  |  | COc1ccc(/C=C\c2cc(OC)c(OC)c(OC)c2)cc1OCc1ccc(CNCCO)cc1 | 1.2 | 0.8 | > 50 | 39 | 90.5 |  |
| 2.4 | 7.6 | 6.6 |  |  | COc1ccc(/C=C\c2cc(OC)c(OC)c(OC)c2)cc1OCc1ccc(CO)cc1 | 5.7 | 12 | 37 | > 50 | > 100 |  |
| 2.3 | 12.8 | > 10 |  | > 200 | COc1ccc(/C=C\c2cc(OC)c(OC)c(OC)c2)cc1OCc1ccc(CN2CC[C@@H](C(=O)O)C2)cc1 | 6.3 | > 20 | 27 | > 50 | > 100 |  |
| 6.1 | 6.4 | 2.5 |  | 60.7 | COc1ccc(/C=C\c2cc(OC)c(OC)c(OC)c2)cc1OCc1ccc(CNCCNC(C)=O)cc1 | 1.8 | 1.1 | > 50 | 54 | 44.8 |  |
| 1.1 | 2 | 4.7 |  | 202 | COc1ccc(/C=C\c2cc(OC)c(OC)c(OC)c2)cc1OCc1ccc(CN2CCCCC2C(=O)NCCNC(=O)OC(C)(C)C)cc1 (configuration not stated) | 1.9 | 15 | 48 | 28 | > 100 |  |
| > 10 | > 10 | 5.4 |  |  | COc1ccc(/C=C\c2cc(OC)c(OC)c(OC)c2)cc1OCc1ccc(CN[C@H](C(=O)O)[C@@H](C)O)cc1 | > 10 | > 20 | > 50 | > 50 | 50.7 |  |
| > 10 | > 10 | > 10 |  | > 200 | COc1ccc(/C=C\c2cc(OC)c(OC)c(OC)c2)cc1OCc1ccc(CN2CCCC[C@H]2C(=O)O)cc1 | > 10 | > 20 | > 50 | > 50 | > 100 |  |
| 4.8 | 7.3 | 4.6 |  |  | COc1ccc(/C=C\c2cc(OC)c(OC)c(OC)c2)cc1OCc1ccc(CN2CCCCC2C(=O)NCCN)cc1 (configuration not stated) | > 10 | 2.7 | > 50 | > 50 | 65.7 |  |
| 6.6 | 10.5 | > 10 |  |  | COc1ccc(/C=C\c2cc(OC)c(OC)c(OC)c2)cc1OCc1ccc(CN2CC[C@H](O)C2)cc1 | 7.2 | 5.9 | > 50 | 51 | 90 |  |
| 6.5 | > 10 | > 10 |  |  | COc1ccc(/C=C\c2cc(OC)c(OC)c(OC)c2)cc1OCc1ccc(CNC(C)(C)C(=O)O)cc1 | > 10 | > 20 | > 50 | > 50 | > 100 |  |

| SMILES | IC50 (HepG2) [µM] | IC50 (HeLa) [µM] | IC50 (B16-F10) [µM] | inhibition (Tubulin (Homo sapiens)) | IC50 [3] [µM] | IC50 (MC-38) [µM] | IC50 [1] [µM] | IC50 (HEK293) [µM] | IC50 (NCM460) [µM] | IC50 [2] [µM] | inhibition (Sus scrofa) |
| --- | --- | --- | --- | --- | --- | --- | --- | --- | --- | --- | --- |
| COc1ccc(/C=C\c2cc(OC)c(OC)c(OC)c2)cc1O [COMBRETASTATIN A4] | 0.59 | 0.06 | 0.05 |  | 4.31 | 0.08 | 0.62 | 11 | 12 | > 100 |  |
